Columns and labels:
[1] = Cell cycle arrest in human MCF7/ADR cells assessed as accumulation at G2/M phase at 5 uM after 48 hrs using propidium iodide staining by flow cytometry (reference value: 22.51 +/- 1.5 %); assay type: functional, cell-based; conditions: NCI/ADR-RES
Outline: (§1)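 MCF-7/ADR cells exposed to test agent for 48 h, collected, washed and suspended in cold PBS. Fixed in chilled 75% methanol, then stained with PI solution (100 µg/mL RNase, 10 µg/mL PI in PBS). Phase distribution (G1, S, G2/M) determined by flow cytometry. Mean ± SEM of three independent experiments; one-way ANOVA with Newman–Keuls post hoc test, p<0.05.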

[2] = Cytotoxicity against human MCF7/ADR cells after 48 hrs by MTT assay; assay type: functional, cell-based; conditions: NCI/ADR-RES
Outline: (§2)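 Cells kept in RPMI-1640 with 10% heat-inactivated FBS, 1.25 mM HEPES and 1% penicillin/streptomycin. Seeded at 2×10^3 cells/well and grown 48 h, then treated with a range of concentrations for 24 or 48 h. MTT (5 mg/mL) added for 4 h at 37 °C, formazan dissolved in DMSO, absorbance read at 540 nm. Triplicate. IC50 from log concentration vs % viability loss; doxorubicin reference.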

DU-145 [3] = test: Cytotoxicity against human DU145 cells after 24 hrs by MTT assay; assay type: functional, cell-based; conditions: DU-145, 24 h; outline: as §2
[4] = Cytotoxicity against human MCF7/ADR cells after 24 hrs by MTT assay; assay type: functional, cell-based; conditions: NCI/ADR-RES; outline: as §2
DU-145 [5] = test: Cytotoxicity against human DU145 cells after 48 hrs by MTT assay; assay type: functional, cell-based; conditions: DU-145, 48 h; outline: as §2
LNCaP [6] = test: Cytotoxicity against androgen receptor-positive human LNCAP cells after 48 hrs by MTT assay; assay type: functional, cell-based; outline: as §2
PC-3 [7] = test: Cytotoxicity against androgen receptor-negative human PC3 cells after 48 hrs by MTT assay; assay type: functional, cell-based; conditions: PC-3, 48 h; outline: as §2
LNCaP [8] = test: Cytotoxicity against androgen receptor-positive human LNCAP cells after 24 hrs by MTT assay; assay type: functional, cell-based; outline: as §2
PC-3 [9] = test: Cytotoxicity against androgen receptor-negative human PC3 cells after 24 hrs by MTT assay; assay type: functional, cell-based; conditions: PC-3, 24 h; outline: as §2
[10] = Cell cycle arrest in human MCF7/ADR cells assessed as accumulation at G1 phase at 5 uM after 48 hrs using propidium iodide staining by flow cytometry (reference value: 62.15 +/- 3.14 %); assay type: functional, cell-based; conditions: NCI/ADR-RES; outline: as §1
[11] = Cell cycle arrest in human MCF7/ADR cells assessed as accumulation at S phase at 5 uM after 48 hrs using propidium iodide staining by flow cytometry (reference value: 15.34 +/- 0.98 %); assay type: functional, cell-based; conditions: NCI/ADR-RES; outline: as §1
MCF7 [12] = test: Ratio of doxorubicin IC50 to compound IC50 for estrogen receptor-positive human MCF7 cells after 48 hrs by MTT assay; assay type: functional
[13] = Cell cycle arrest in human MCF7/ADR cells assessed as accumulation at S phase at 0.2 uM after 48 hrs using propidium iodide staining by flow cytometry (reference value: 15.34 +/- 0.98 %); assay type: functional, cell-based; conditions: NCI/ADR-RES; outline: as §1
DU-145 [14] = test: Ratio of IC50 for androgen receptor-negative human PC3 cells to IC50 for human DU145 cells; assay type: functional
[15] = Cell cycle arrest in human MCF7/ADR cells assessed as accumulation at S phase at 0.05 uM after 48 hrs using propidium iodide staining by flow cytometry (reference value: 15.34 +/- 0.98 %); assay type: functional, cell-based; conditions: NCI/ADR-RES; outline: as §1
[16] = Cell cycle arrest in human MCF7/ADR cells assessed as accumulation at G2/M phase at 0.2 uM after 48 hrs using propidium iodide staining by flow cytometry (reference value: 22.51 +/- 1.5 %); assay type: functional, cell-based; conditions: NCI/ADR-RES; outline: as §1
[17] = Cell cycle arrest in human MCF7/ADR cells assessed as accumulation at G1 phase at 0.2 uM after 48 hrs using propidium iodide staining by flow cytometry (reference value: 62.15 +/- 3.14 %); assay type: functional, cell-based; conditions: NCI/ADR-RES; outline: as §1
[18] = Cell cycle arrest in human MCF7/ADR cells assessed as accumulation at G2/M phase at 0.05 uM after 48 hrs using propidium iodide staining by flow cytometry (reference value: 22.51 +/- 1.5 %); assay type: functional, cell-based; conditions: NCI/ADR-RES; outline: as §1
LNCaP [19] = test: Ratio of IC50 for androgen receptor-negative human PC3 cells to IC50 for androgen receptor-positive human LNCAP cells; assay type: functional
[20] = Cell cycle arrest in human MCF7/ADR cells assessed as accumulation at G1 phase at 0.1 uM after 48 hrs using propidium iodide staining by flow cytometry (reference value: 62.15 +/- 3.14 %); assay type: functional, cell-based; conditions: NCI/ADR-RES; outline: as §1
MCF7 [21] = test: Cytotoxicity against estrogen receptor-positive human MCF7 cells after 24 hrs by MTT assay; assay type: functional, cell-based; conditions: MCF7, 24 h; outline: as §2
MCF7 [22] = test: Cytotoxicity against estrogen receptor-positive human MCF7 cells after 48 hrs by MTT assay; assay type: functional, cell-based; conditions: MCF7, 48 h; outline: as §2
MCF7 [23] = test: Ratio of IC50 for androgen receptor-negative human PC3 cells to IC50 for estrogen receptor-positive human MCF7 cells; assay type: functional
[24] = Cell cycle arrest in human MCF7/ADR cells assessed as accumulation at G1 phase at 0.05 uM after 48 hrs using propidium iodide staining by flow cytometry (reference value: 62.15 +/- 3.14 %); assay type: functional, cell-based; conditions: NCI/ADR-RES; outline: as §1
[25] = Cell cycle arrest in human MCF7/ADR cells assessed as accumulation at G2/M phase at 0.1 uM after 48 hrs using propidium iodide staining by flow cytometry (reference value: 22.51 +/- 1.5 %); assay type: functional, cell-based; conditions: NCI/ADR-RES; outline: as §1
NCI/ADR-RES = test: Ratio of IC50 for androgen receptor-negative human PC3 cells to IC50 for human MCF7/ADR cells; assay type: functional
[26] = Cell cycle arrest in human MCF7/ADR cells assessed as accumulation at S phase at 0.1 uM after 48 hrs using propidium iodide staining by flow cytometry (reference value: 15.34 +/- 0.98 %); assay type: functional, cell-based; conditions: NCI/ADR-RES; outline: as §1

## COc1cccc2c1C(=O)c1c(O)c3c(c(O)c1C2=O)C[C@@](O)(C(=O)CO)C[C@@H]3O[C@H]1C[C@H](N)[C@H](O)[C@H](C)O1 [DOXORUBICIN]
[1]
  Activity: 24.6%
[2]
  IC50: 13600 nM
DU-145 [3]
  IC50: 6240 nM
[4]
  IC50: > 20000 nM
DU-145 [5]
  IC50: 580 nM
LNCaP [6]
  IC50: 1660 nM
PC-3 [7]
  IC50: 1220 nM
LNCaP [8]
  IC50: 7420 nM
PC-3 [9]
  IC50: 4.1 µM
[10]
  Activity: 53.3%
[11]
  Activity: 21.9%

## COc1cc2c(c3c1c(=O)c1cccnc1n3C)C[C@H]([C@]1(C)CO1)O2 (racemic)
MCF7 [12]
  Ratio IC50: 1.5
[2]
  IC50: 920 nM
[13]
  Activity: 16.6%
DU-145 [14]
  Ratio IC50: 2
[15]
  Activity: 11.2%
DU-145 [3]
  IC50: 2360 nM
[16]
  Activity: 28.3%
[4]
  IC50: 2210 nM
DU-145 [5]
  IC50: 840 nM
[17]
  Activity: 55.2%
[18]
  Activity: 20.5%
LNCaP [19]
  Ratio IC50: 2
[20]
  Activity: 64.6%
MCF7 [21]
  IC50: 1840 nM
MCF7 [22]
  IC50: 1020 nM
LNCaP [6]
  IC50: 860 nM
MCF7 [23]
  Ratio IC50: 2
PC-3 [7]
  IC50: 2150 nM
[24]
  Activity: 68.4%
[25]
  Activity: 21.8%
LNCaP [8]
  IC50: 2480 nM
NCI/ADR-RES
  Ratio IC50: 2
PC-3 [9]
  IC50: 4.67 µM
[26]
  Activity: 13.6%

## COc1cc2c(c3c1c(=O)c1cccnc1n3C)C[C@H]([C@@]1(C)CO1)O2 (racemic)
[2]
  IC50: 150 nM
[13]
  Activity: 7.68%
[15]
  Activity: 12.4%
DU-145 [3]
  IC50: 550 nM
[16]
  Activity: 41.1%
[4]
  IC50: 490 nM
DU-145 [5]
  IC50: 150 nM
[17]
  Activity: 51.2%
[18]
  Activity: 24.1%
[20]
  Activity: 57.4%
MCF7 [21]
  IC50: 660 nM
MCF7 [22]
  IC50: 260 nM
LNCaP [6]
  IC50: 140 nM
PC-3 [7]
  IC50: 300 nM
[24]
  Activity: 63.5%
[25]
  Activity: 33.7%
LNCaP [8]
  IC50: 480 nM
PC-3 [9]
  IC50: 0.56 µM
[26]
  Activity: 8.97%

From ChEMBL document CHEMBL1833929, “Design, synthesis and anticancer activity of novel dihydrobenzofuro[4,5-b][1,8]naphthyridin-6-one derivatives” (Bioorg Med Chem Lett, 2011)
